The list is not random: actives were taken first. Their share in the collection is about 2.4%.
DNMT1 inh – inhibitors of human DNMT1 | P26358 | DNMT1 molecular beacon, Hinp1I cleavage, fluorescence | inhibition (reported as % activation of signal), % at 10 µM | actives 0.83% (n = 360,000); in the data active = inhibition above about 50%
NadD block – blocks S. aureus nicotinate mononucleotide adenylyltransferase | purified NadD enzyme, colorimetric absorbance read-out | inhibition, % at 20 µM | actives 0.78% (n = 360,000) | AID 602399; in the data active = inhibition above about 26%
Scp1 inh – inhibitors of human Scp-1 phosphatase. Recombinant Scp1, phosphopeptide, malachite green phosphate absorbance. inhibition, % at 20 µM. actives 0.88% (n = 340,000). AID 493091;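 active = inhibition above about 50% at 20 µM, limit read from the data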;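 also: plate controls were DMSO wells with enzyme for no effect and wells lacking enzyme for full effect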
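Test system: SCP-1 catalytic domain; Buffer or medium: Acidic Tris acetate buffer with magnesium and detergent; Also added: Phosphorylated 17-residue peptide substrate; Compound: single 20 µM dose, 1% DMSO; Schedule: enzyme reaction 45 min at room temperature, colour 5 min, stabilisation 30 min; Signal: Phosphate-binding colour reagent, absorbance read at 630 nm.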
STEP inh – inhibitors of human striatal-enriched phosphatase STEP; inhibition, % at 20 µM; P54829; AID 588621; actives 0.25% (n = 360,000); recombinant STEP, OMFP fluorogenic substrate, fluorescence;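 active = inhibition at 20 µM, scaled per plate between control wells, above about 37%, limit read from the data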;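 also: 0% = DMSO with enzyme and substrate and 100% = substrate only without enzyme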
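Assay system: isolated STEP enzyme. Buffer or medium: pH 6.0 Bis-Tris with DTT and Tween 20. Also added: fluorogenic phosphatase substrate OMFP at 25 µM final. Dosing: 20 µM, 1% DMSO. Timing: 20 min reaction, room temperature, in the dark. Measured by: fluorescence intensity, excitation 480 nm, emission 540 nm. Evaluation: normalized % inhibition.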
LMPTP inh – blocks human LMPTP phosphatase; P24666; recombinant LMPTP-A, OMFP fluorogenic substrate, fluorescence intensity; inhibition, % at 20 µM; actives 0.22% (n = 360,000); AID 651560;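 active = compounds that cut the enzyme signal by at least half of the control window in the single-dose screen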;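 also: plate controls were DMSO wells with enzyme plus substrate for no effect and substrate without enzyme for full effect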
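Test system – LMPTP-A enzyme · Amount – LMPTP-A at 0.625 nM final in the reaction · Buffer or medium – Bis-Tris pH 6.0, DTT, detergent · Reagent – OMFP 400 µM · Doses – single 20 µM dose · Schedule – reaction 50 min, room temperature, dark · Detection – fluorescence intensity of OMFP turnover product · Evaluation – percent inhibition versus substrate-only and uninhibited controls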
SUMO1-SIM PPI – modulators of human SUMO1-mediated protein-protein interactions | P63165 | SUMO1 binding to a labelled peptide, TR-FRET, 1 h | inhibition, % at 20 µM | actives 0.33% (n = 360,000) | AID 602429; in the data active = inhibition above about 37%
NadD conf – confirmation of Staphylococcus aureus NadD inhibitors. inhibition, % at 20 µM. actives 13% (n = 2,000). shares compounds with NadD block. purified S. aureus NadD, colorimetric enzyme assay; in the data active = inhibition mostly above about 42%, no sharp cut-off; inactive = mostly below about 42%
Numbers without * were called inactive; nt = no result shown.

SMILES | DNMT1 inh | NadD block | Scp1 inh | STEP inh | LMPTP inh | SUMO1-SIM PPI | NadD conf
Cc1ccc2[nH]c(=O)c(C(c3nnnn3Cc3ccccc3)N3CCc4ccccc43)cc2c1 (stereo unspecified) | -24 | 32* | -7 | 0 | 3 | -43 | 22
Cc1cc2nc(-c3cccc(Br)c3)c(Cc3ccsc3)n2c(C)c1Br | nt | 41* | nt | nt | 2 | 7 | 19
C#CCN(C[C@H]1[C@H](OC(=O)NCc2ccccc2F)[C@H](OC(=O)NCc2ccccc2F)C[C@H]2C(=O)N(c3ccccc3)C(=O)[C@@H]12)S(=O)(=O)c1ccc(C)cc1 | -3 | 30* | nt | 3 | 2 | -2 | 40
Cc1ccc(-n2c(O)c(C=Nc3ccccc3-c3n[nH]c(=S)[nH]c3=O)c3ccccc3c2=O)cc1C | 8 | 39* | -2 | 7 | 4 | 20 | 62*
CS(=O)(=O)N1CCc2cc(-c3csc(NC(=O)C(c4ccccc4)c4ccccc4)n3)ccc21 | -11 | 30* | -9 | -3 | 1 | -4 | 31
COC(=O)c1cc(C)nc2c1c(C)nn2-c1ccccc1 | 2 | -14 | -10 | -2 | -1 | -4 | nt
OC[C@@H]1CN(Cc2ccc(Cl)cc2)C[C@H](n2cnc3c(NC4CC4)ncnc32)O1 | 3 | -11 | nt | -1 | 2 | 2 | nt
Cc1cccc(N2CCN(C(=O)c3ccc4c(c3)NC(=O)C(CSCc3cccc(F)c3)N4)CC2C)c1 (stereo unspecified) | -8 | 49* | 6 | -2 | 1 | 5 | 70*
COc1cc(/C=C(\C#N)c2nc(-c3cc4ccccc4oc3=O)cs2)ccc1O | 21 | 50* | -1 | -2 | 4 | 7 | -6
C/C=C(\C)CN1CCC(Oc2ccc(C(=O)NCc3ccccn3)cc2)CC1 | 1 | -7 | -11 | -1 | 1 | 0 | nt
O=C1OC(c2ccc3ccccc3c2O)(c2ccc3ccccc3c2O)c2ccccc21 | -22 | 41* | 1 | -2 | 4 | -1 | 82*
CC(C)c1ccccc1NC(=O)COC(=O)C1(C)CC1(Cl)Cl (stereo unspecified) | -1 | -7 | -12 | -3 | -1 | 1 | nt
CC(C)=CCC12Oc3cc(O)ccc3C1(O)Oc1cc(O)c([C@H]3C=C(C)CC(c4ccc(O)cc4O)[C@H]3C(=O)c3ccc(O)cc3O)c(O)c1C2=O (stereo partly specified) | nt | nt | 1 | nt | nt | nt | nt
COc1ccc(C(=S)N2CCCCCC2)cc1 | -13 | 3 | -12 | 6 | 1 | 2 | nt
Cc1ccc([C@@H]2[C@@H]3C(=O)N(C)C(=O)[C@@H]3[C@]3(C)C(=O)N(CC4CC4)CC(=O)N23)o1 | 1 | -1 | 7 | -4 | -1 | 4 | nt
CC(C)(C)c1ccc(C(=O)Nc2nonc2-c2nc3ccccc3[nH]2)cc1 | 31 | 55* | -1 | 4 | -2 | 1 | 2
C/C(=N\NC(=O)c1cccc(N/N=C(\C)c2ccc([N+](=O)[O-])cc2)c1)c1ccc([N+](=O)[O-])cc1 | 5 | 33* | -7 | 4 | 2 | -27 | 3
Cc1ccsc1CNC(=O)C1(C)CCN1C(=O)C(C)C (stereo unspecified) | 5 | 4 | nt | -1 | -1 | -1 | nt
C=CCN(CC=C)CC(=O)Nc1cccc(Oc2cnccn2)c1 | -11 | -3 | 10 | -5 | -2 | 3 | nt
CN(C)S(=O)(=O)c1ccc(C(=O)Nc2cc(S(=O)(=O)Nc3ccccc3Cl)ccc2N2CCCCC2)cc1 | -7 | 29* | 5 | 0 | 1 | 5 | 32
COc1ccc(OC)c(NC(=S)NCc2cccnc2)c1 | 3 | -6 | -1 | 2 | -1 | 4 | nt
CC[C@]12C(=O)N(C)C[C@H]([C@@H]3C(=O)N(Cc4ccccc4)C(=O)[C@@H]31)N2C(=O)c1ccc(F)cc1 | 4 | 1 | -8 | 0 | -1 | -2 | nt
Cc1cccc(COc2ccc(/C=N/NC(=O)c3nnn(-c4nonc4N)c3CN3CCCCC3)cc2)c1 | -5 | 31* | -14 | 0 | 3 | -3 | 10
CC(C)(CSc1nncn1N)NS(=O)(=O)c1ccc(Cl)cc1 | -2 | -4 | -7 | -1 | -2 | -4 | nt
COc1ccc(C2=NN(C(=O)CSc3nc(=O)n4cc(C)ccc4n3)C(c3ccc(C)cc3)C2)cc1 (stereo unspecified) | -5 | 49* | 0 | 1 | 5 | -115 | 15

Bioassay records as filed in PubChem BioAssay.
